Data on two molecules can be found in publication PMC7523912 (ACS applied bio materials, 2019).

Series [1] relates to PDGF-BB mediated proliferation of normal human lung fibroblasts (NHLF). Nature of the series: Inhibition of PDGF-BB mediated proliferation assay. The format is cell-based. The conditions noted are these: PDGF-BB only samples, CyQuant. Summed up: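 NHLF at passage 3–4 were grown in DMEM with 10% FBS and 1% penicillin/streptomycin. Cells were seeded at 10,000/well, recovered overnight, then starved 6 h in 0.5% FBS. PDGF-BB was given as 1:2 serial dilutions from 100 to 1.56 ng/mL, alone or with 500 nM free aptamer, 100 μM diluent PA, or apt-PAN (500 nM aptamer-PA, 100 μM total PA). CyQuant Direct was read at 24 and 48 h, normalised to growth-factor-only wells, with three independent experiments, mean ± SD.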

For series [2] the following is noted: no reference or method printed; cited from earlier work.
The target of series [3] is platelet-derived growth factor-BB (UniProt P01127 82-190). Nature of the series: BLI.
Sequence of platelet-derived growth factor-BB (P01127 82-190): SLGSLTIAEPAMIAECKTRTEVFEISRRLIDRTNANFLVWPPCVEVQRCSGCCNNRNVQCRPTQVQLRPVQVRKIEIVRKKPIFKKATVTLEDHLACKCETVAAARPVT

*: point of attachment. Palmitoyl = CCCCCCCCCCCCCCCC(=O)*

Turning to “PDGF-BB: Platelet derived growth factor-BB”, in series [1], the “increase in total DNA, after 48 hours” value is “more than two-fold”. In addition, the isoelectric point in series [2] was 9.8.

B1: diluent peptide amphiphile (palmitoyl-V3A3E3), as self-assembled nanofibers (peptide)
peptide: Palmitoyl-VVVAAAEEE-NH2
Broadly, the koff is a measure of how fast the partners let go of each other. A low value points to a long-lived complex. By kon is commonly meant the second-order rate constant of association. In series [3], B1 had a koff of 0.000498 s⁻¹ and a kon of 1080 M⁻¹ s⁻¹.
